Calls of active or inactive are those of the source. The calls are words filed in the database; no cut-off is given here.

Data set [1] in a line: Cmax in monkey plasma at 20 mg/kg, po measured up to 24 hrs by LC/MS analysis. In kind it is ADME, organism-based, Macaca mulatta. Set-up: dose 20 mg/kg, route oral. The note with it: rhesus monkey. Summed up:
(§1)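 Monkey i.v./p.o. study: oral 20mg/kg in 10% DMSO, 0.1% Tween 80, 0.5% hydroxypropylmethylcellulose in water; i.v. dose 1mg/kg.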

A short description of data set [2]: Oral bioavailability in monkey plasma at 20 mg/kg measured up to 24 hrs by LC/MS analysis. The following applies: rhesus monkey. In kind it is ADME, organism-based, Macaca mulatta. Summed up:
as §1

The species entered for another data set is Macaca mulatta. In words: Agonist activity at monkey glucocorticoid receptor in primary hepatocytes assessed as induction of tyrosine amino transferase activity measured after 20 hrs. In kind it is cell-based.
In data set [3] the target is T1, Glucocorticoid receptor (Canis lupus familiaris) (UniProt A0A8C0QLS2).
T1 sequence (whole entry): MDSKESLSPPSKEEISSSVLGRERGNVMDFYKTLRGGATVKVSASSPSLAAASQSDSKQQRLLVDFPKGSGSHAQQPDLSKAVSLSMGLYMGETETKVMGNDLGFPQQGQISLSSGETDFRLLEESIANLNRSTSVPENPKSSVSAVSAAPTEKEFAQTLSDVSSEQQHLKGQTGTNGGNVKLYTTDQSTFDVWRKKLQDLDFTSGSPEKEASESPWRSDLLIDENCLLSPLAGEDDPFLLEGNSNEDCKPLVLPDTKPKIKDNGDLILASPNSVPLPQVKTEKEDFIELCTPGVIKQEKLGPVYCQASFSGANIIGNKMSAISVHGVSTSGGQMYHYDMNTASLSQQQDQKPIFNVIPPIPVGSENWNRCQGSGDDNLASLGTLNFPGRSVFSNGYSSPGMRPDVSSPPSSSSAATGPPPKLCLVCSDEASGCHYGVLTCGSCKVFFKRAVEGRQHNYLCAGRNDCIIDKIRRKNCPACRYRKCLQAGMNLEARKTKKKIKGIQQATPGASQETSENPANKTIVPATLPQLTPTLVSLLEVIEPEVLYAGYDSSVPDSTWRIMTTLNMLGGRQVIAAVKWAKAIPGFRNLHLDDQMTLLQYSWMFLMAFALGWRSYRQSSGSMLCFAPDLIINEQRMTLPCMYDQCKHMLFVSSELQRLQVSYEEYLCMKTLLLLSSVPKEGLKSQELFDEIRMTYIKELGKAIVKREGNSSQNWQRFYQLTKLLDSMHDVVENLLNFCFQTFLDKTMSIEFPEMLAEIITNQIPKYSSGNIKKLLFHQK
In words: (§2) Agonist activity at dog glucocorticoid receptor in primary hepatocytes assessed as induction of tyrosine amino transferase activity measured after 20 hrs. The class given is cell-based.

The next data set deals with T2, Glucocorticoid receptor (Canis lupus familiaris, UniProt A0A8C0QLS2).
T2 sequence (A0A8C0QLS2 whole entry): T1 sequence (whole entry)
Described as §2. The class given is cell-based.

Another data set has as its system Rattus norvegicus. In words: In vivo antagonist activity at glucocorticoid receptor in Sprague-Dawley rat assessed as reduction in cortisone-induced plasma glucose levels at 7.5 mg/kg, po bid via gavage for 6 days pretreated for 12 hrs followed by cortisone 21-acetate treatment measured 24 hrs after last cortisone 21-acetate treatment. In kind it is functional, organism-based. Summed up:
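Male Sprague Dawley rats (200-250 g) got vehicle daily for a 3-day baseline, then groups of eight were dosed. Test agent was suspended in DMSO:Tween 80:0.5% HPMC (10:0.1:89.9) and given by oral gavage twice daily for 6 days. Cortisone 21-acetate was given at 30 mg/kg s.c. once daily in 1% methylcellulose. Tail-vein blood was taken 24 h after the last cortisone dose (12 h after the last test dose). Glucose was read with a clinical reagent and insulin by rat ELISA.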

The target in data set [4] is T3, Cytochrome P450 2B6 (Homo sapiens, UniProt P20813).
T3 sequence (P20813 whole entry): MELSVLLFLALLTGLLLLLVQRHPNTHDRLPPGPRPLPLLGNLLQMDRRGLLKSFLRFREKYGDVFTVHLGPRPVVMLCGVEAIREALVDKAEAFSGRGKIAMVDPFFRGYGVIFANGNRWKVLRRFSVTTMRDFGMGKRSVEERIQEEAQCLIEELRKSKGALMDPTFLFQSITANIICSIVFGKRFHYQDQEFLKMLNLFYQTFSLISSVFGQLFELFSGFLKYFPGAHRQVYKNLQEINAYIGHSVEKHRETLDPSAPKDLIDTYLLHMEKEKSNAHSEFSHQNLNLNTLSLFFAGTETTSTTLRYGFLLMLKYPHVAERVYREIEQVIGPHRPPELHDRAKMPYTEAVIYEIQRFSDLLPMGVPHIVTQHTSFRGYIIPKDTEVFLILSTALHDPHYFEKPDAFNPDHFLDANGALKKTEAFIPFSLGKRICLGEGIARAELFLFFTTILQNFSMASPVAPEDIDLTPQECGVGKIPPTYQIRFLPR
Nature of the data set: Inhibition of CYP2B6 (unknown origin). The class given is ADME.

In another data set the target is Cytochrome P450 2C19 (Homo sapiens, UniProt P33261). Nature of the data set: Time-dependent inhibition of CYP2C19 (unknown origin). In kind it is ADME.
Chain of Cytochrome P450 2C19 (P33261 whole entry): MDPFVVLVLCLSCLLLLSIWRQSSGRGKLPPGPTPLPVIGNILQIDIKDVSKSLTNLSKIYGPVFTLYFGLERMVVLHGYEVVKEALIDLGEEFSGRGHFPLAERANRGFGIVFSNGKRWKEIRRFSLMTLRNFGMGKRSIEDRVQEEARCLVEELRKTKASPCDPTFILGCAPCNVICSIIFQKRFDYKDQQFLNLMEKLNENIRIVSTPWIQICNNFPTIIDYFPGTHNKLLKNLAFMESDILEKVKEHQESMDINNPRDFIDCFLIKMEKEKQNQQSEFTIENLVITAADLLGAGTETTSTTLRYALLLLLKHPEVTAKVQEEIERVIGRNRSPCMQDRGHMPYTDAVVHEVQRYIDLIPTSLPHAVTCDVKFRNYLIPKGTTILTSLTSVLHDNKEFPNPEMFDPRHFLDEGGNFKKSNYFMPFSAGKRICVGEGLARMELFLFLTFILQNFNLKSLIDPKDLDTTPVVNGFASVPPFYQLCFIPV
A further data set has as its target Cytochrome P450 2D6 (Homo sapiens, UniProt P10635). Nature of the data set: Time-dependent inhibition of CYP2D6 (unknown origin). The class given is ADME.
In data set [5] the target is T3, Cytochrome P450 2B6. Nature of the data set: Induction of CYP2B6 in human hepatocytes. The class given is ADME, cell-based.
In another data set the target is Cytochrome P450 3A4 (Homo sapiens, UniProt P08684). Nature of the data set: Induction of CYP3A4 in human hepatocytes. In kind it is ADME, cell-based.
Chain of Cytochrome P450 3A4 (P08684 whole entry): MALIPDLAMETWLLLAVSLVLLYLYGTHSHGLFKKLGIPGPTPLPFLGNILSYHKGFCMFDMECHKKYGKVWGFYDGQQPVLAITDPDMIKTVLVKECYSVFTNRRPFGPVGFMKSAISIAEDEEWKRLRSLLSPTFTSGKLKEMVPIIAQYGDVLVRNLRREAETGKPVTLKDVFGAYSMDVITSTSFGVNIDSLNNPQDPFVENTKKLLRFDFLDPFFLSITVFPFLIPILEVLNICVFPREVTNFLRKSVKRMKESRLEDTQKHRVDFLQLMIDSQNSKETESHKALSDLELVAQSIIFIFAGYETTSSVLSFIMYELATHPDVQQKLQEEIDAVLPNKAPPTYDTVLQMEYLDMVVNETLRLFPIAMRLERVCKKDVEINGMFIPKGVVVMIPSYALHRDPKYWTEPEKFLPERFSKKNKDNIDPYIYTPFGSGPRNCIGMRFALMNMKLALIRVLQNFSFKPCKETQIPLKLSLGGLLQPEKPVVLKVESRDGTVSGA
Data set [6] has as its target T4, Glucocorticoid receptor (Homo sapiens) (UniProt P04150).
T4 sequence (whole entry): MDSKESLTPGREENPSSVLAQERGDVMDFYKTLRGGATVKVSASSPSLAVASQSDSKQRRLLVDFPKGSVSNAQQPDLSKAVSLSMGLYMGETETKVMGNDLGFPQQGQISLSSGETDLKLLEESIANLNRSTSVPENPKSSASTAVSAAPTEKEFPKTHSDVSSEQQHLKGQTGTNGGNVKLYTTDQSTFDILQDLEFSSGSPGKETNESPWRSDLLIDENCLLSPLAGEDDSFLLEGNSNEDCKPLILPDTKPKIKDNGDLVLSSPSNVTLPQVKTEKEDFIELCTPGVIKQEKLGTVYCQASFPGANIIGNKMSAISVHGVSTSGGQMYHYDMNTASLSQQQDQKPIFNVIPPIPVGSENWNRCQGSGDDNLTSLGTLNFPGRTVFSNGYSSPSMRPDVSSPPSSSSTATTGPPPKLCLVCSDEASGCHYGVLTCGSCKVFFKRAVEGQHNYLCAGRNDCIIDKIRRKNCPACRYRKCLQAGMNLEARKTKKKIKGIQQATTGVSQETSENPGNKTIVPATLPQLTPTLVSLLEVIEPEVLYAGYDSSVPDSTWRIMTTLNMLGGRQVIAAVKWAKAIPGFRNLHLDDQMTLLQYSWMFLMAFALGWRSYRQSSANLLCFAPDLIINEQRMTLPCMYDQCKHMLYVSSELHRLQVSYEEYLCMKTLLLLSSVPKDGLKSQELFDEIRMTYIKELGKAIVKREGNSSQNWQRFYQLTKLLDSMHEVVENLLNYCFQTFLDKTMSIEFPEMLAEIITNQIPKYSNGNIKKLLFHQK
In words: Agonist activity at glucocorticoid receptor in human primary hepatocytes assessed as induction of tyrosine amino transferase activity measured after 20 hrs relative to control. In kind it is cell-based.

Chain of Cytochrome P450 2D6 (P10635 whole entry): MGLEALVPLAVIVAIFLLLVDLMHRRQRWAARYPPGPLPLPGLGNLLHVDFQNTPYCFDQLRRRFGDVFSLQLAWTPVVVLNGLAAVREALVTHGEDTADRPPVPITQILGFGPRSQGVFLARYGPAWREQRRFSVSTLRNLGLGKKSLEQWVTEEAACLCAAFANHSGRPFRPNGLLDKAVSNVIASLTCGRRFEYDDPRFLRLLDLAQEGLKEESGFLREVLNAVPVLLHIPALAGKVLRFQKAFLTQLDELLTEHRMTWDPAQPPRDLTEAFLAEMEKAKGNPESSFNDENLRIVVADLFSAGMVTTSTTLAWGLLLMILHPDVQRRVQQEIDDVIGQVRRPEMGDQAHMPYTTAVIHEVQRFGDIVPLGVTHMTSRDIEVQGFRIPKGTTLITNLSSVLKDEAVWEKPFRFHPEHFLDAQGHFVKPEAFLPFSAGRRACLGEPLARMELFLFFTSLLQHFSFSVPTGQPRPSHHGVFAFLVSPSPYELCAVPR

In data set [1], `Cn1cc(S(=O)(=O)N2CCC3=Cc4c(cnn4-c4ccc(F)cc4)C[C@]3(C(=O)c3cc(C(F)(F)F)ccn3)C2)cn1` [RELACORILANT] registered a Cmax of 1140 ng/mL. Further, the bioavailability in data set [2] was determined as 88%. Moreover, the Emax in the data set listed under Macaca mulatta worked out at 0%; in [3], 80%; in [6], 0%. Also, at Glucocorticoid receptor, the EC50 was more than 10 µM. Further, in the data set with Rattus norvegicus, the inhibition result is “Active”. Further, at Cytochrome P450 2B6 [4], the IC50 is more than 10 µM. The TDI entry at Cytochrome P450 2C19 and on Cytochrome P450 2D6 was “Not Active” each time. Moreover, the Activity result at Cytochrome P450 2B6 [5] and on Cytochrome P450 3A4 was “Not Active” throughout.

The record behind these values is ChEMBL document CHEMBL4049426, “Identification of the Clinical Candidate (R)-(1-(4-Fluorophenyl)-6-((1-methyl-1H-pyrazol-4-yl)sulfonyl)-4,4a,5,6,7,8-hexahydro-1H-pyrazolo[3,4-g]isoquinolin-4a-yl)(4-(trifluoromethyl)pyridin-2-yl)methanone (CORT125134): A Selective Glucocorticoid Receptor (GR) Antagonist” (J Med Chem, 2017).
